In ChEMBL document CHEMBL4371052, “Diarylcarbonates are a new class of deubiquitinating enzyme inhibitor” (Bioorg Med Chem Lett, 2019):
Active and inactive are the calls of the source. The calls are words filed in the database; no cut-off is given here.

Experiments:
[1] = Inhibition of deubiquitinase in HEK293T cells expressing N-terminal HA-tagged ubiquitin assessed as stabilization of HMW-Ub proteins after 2 hrs by Western blot analysis; assay type: cell-based, Homo sapiens
Homo sapiens [2] = species: Homo sapiens; experiment: Inhibition of deubiquitinase in HEK293T cells expressing N-terminal HA-tagged ubiquitin assessed as stabilization of HMW-Ub proteins at 1 uM after 2 hrs by Western blot analysis; assay type: cell-based
Homo sapiens [3] = species: Homo sapiens; experiment: Inhibition of deubiquitinase in HEK293T cells expressing N-terminal HA-tagged ubiquitin assessed as stabilization of HMW-Ub proteins at 25 uM after 2 hrs by Western blot analysis; assay type: cell-based
MCF7 = experiment: Cytotoxicity against human MCF7 cells assessed as decrease in cell viability treated every 24 hrs measured after 72 hrs by alamar blue assay; assay type: functional, cell-based
Method in brief: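 MCF7 or B16/F10 cells dosed with compound every 24 h. Viable cells were quantified with Alamar Blue after 72 h.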

[4] = target: Ubiquitin carboxyl-terminal hydrolase 9X (Homo sapiens) (UniProt Q93008); experiment: Inhibition of recombinant human N-terminal His6-tagged USP9x assessed as association constant using Cy5-UbVME as substrate preincubated for 15 mins followed by substrate addition and measured after 7 mins by fluorescence assay
Sequence of Ubiquitin carboxyl-terminal hydrolase 9X (Homo sapiens) (Q93008 whole entry, the tested form may be a part): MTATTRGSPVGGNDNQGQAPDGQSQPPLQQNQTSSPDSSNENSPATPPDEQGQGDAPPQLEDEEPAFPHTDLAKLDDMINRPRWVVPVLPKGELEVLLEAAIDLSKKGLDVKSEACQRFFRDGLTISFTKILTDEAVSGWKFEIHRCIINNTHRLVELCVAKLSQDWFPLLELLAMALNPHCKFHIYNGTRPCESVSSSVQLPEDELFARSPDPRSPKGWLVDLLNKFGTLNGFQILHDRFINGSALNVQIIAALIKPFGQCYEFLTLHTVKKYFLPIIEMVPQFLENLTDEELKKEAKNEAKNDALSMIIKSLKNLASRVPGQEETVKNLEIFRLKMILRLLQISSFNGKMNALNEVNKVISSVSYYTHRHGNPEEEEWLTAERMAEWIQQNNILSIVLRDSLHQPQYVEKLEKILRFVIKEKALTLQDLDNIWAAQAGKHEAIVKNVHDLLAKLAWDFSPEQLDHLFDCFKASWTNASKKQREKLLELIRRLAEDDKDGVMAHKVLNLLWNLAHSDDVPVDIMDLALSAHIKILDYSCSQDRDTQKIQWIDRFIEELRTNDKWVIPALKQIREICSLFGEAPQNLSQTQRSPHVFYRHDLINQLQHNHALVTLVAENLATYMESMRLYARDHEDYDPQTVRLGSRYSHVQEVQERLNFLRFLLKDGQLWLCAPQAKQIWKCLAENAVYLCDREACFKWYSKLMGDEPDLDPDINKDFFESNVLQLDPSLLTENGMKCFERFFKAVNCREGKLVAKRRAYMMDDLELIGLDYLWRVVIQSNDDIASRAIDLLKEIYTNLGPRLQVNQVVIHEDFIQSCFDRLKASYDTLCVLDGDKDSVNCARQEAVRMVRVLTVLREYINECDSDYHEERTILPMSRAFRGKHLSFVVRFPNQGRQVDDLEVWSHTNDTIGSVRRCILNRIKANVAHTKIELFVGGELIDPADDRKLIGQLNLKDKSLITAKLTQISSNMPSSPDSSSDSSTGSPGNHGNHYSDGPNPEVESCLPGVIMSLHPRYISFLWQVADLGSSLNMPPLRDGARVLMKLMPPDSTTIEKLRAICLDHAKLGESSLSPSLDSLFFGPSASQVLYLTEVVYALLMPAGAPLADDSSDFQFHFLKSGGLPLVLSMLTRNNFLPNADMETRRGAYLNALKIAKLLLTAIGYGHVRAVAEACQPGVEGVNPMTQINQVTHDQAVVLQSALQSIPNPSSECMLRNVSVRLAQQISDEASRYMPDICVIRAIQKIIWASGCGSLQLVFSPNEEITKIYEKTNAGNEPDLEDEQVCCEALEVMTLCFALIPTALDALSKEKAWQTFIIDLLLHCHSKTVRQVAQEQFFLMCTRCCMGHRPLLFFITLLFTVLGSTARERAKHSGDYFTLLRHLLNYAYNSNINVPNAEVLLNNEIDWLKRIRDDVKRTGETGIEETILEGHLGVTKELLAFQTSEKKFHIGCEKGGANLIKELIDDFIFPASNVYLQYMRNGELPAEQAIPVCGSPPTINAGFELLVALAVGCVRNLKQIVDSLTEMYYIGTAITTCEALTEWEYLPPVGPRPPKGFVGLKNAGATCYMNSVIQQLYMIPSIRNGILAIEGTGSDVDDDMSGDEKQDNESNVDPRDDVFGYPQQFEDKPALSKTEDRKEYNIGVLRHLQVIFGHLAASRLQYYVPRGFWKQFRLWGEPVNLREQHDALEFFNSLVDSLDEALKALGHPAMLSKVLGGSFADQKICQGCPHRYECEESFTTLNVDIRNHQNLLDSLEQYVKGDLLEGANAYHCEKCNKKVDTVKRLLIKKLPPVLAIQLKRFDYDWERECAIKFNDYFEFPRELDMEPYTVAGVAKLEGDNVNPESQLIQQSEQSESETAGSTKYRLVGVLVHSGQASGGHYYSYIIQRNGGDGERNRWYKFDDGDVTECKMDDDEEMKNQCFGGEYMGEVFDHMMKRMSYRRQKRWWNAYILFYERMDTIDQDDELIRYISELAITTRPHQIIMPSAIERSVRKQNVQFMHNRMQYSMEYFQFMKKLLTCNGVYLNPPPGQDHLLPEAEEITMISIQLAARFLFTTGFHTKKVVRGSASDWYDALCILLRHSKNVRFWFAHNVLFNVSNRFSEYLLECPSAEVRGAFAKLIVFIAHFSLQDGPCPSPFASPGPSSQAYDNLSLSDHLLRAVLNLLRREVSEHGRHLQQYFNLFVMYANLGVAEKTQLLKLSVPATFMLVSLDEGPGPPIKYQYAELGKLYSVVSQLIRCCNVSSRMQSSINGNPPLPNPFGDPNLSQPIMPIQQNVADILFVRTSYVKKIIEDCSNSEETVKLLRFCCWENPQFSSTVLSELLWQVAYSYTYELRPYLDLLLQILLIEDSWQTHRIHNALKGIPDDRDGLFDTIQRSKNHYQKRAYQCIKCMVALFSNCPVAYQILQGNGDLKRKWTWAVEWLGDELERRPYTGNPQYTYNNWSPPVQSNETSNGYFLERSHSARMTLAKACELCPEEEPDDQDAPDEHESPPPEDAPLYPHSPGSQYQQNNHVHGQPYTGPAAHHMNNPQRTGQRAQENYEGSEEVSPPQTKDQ

Homo sapiens [5] = species: Homo sapiens; experiment: Inhibition of deubiquitinase in HEK293T cells expressing N-terminal HA-tagged ubiquitin assessed as stabilization of HMW-Ub proteins at 100 uM after 2 hrs by Western blot analysis; assay type: cell-based
[6] = target: Ubiquitin carboxyl-terminal hydrolase 9X (Homo sapiens) (UniProt Q93008); experiment: Inhibition of recombinant His6-tagged USP9x catalytic domain (unknown origin) assessed as association constant using Ub-AMC as substrate by fluorescence assay
[7] = target: Ubiquitin carboxyl-terminal hydrolase 7 (Homo sapiens) (UniProt Q93009); experiment: Inhibition of recombinant His6-tagged USP7 catalytic domain (unknown origin) assessed as association constant using Ub-AMC as substrate by fluorescence assay
Sequence of Ubiquitin carboxyl-terminal hydrolase 7 (Homo sapiens) (Q93009 whole entry, looked up, the tested form may be a part): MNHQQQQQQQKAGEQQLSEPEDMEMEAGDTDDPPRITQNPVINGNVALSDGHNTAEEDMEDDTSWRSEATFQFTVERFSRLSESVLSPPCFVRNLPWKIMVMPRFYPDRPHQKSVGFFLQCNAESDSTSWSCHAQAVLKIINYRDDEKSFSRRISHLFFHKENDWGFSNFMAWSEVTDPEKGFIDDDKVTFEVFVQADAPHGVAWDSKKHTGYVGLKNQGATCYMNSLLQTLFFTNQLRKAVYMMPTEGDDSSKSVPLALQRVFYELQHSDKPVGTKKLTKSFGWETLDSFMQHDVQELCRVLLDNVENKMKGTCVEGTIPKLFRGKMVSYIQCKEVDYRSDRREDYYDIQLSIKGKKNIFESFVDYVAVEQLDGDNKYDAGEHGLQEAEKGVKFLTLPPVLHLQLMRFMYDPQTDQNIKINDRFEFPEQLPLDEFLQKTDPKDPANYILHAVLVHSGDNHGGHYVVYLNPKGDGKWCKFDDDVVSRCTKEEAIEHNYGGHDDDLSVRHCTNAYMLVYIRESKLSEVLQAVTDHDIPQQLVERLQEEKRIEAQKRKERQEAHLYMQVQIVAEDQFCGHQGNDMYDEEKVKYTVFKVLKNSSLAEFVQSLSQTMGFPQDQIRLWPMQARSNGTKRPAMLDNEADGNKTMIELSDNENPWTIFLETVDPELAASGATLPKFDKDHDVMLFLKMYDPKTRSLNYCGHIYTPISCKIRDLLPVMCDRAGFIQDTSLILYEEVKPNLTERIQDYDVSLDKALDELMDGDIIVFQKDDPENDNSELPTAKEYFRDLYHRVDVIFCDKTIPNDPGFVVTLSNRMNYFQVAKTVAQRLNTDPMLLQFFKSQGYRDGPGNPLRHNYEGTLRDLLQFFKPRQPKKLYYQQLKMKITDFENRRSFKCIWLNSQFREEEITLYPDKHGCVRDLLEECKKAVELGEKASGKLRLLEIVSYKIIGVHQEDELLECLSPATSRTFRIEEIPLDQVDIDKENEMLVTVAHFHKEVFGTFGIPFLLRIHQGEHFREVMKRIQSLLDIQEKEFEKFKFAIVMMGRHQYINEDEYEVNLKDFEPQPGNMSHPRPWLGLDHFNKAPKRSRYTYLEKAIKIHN

Ficin (Ficus carica) = experiment: Inhibition of fig ficin at 100 uM using Z-Arg-AMC as substrate preincubated for 30 mins followed by substrate addition by fluorescence assay
[8] = Inhibition of deubiquitinase in HEK293T cells assessed as stabilization of K48-linked HMW-Ub protein by Western blot analysis; assay type: cell-based, Homo sapiens
Papain (Carica papaya) = target: T1, Papain (Carica papaya) (UniProt P00784); experiment: Inhibition of papaya papain at 100 uM using Z-Arg-AMC as substrate preincubated for 30 mins followed by substrate addition by fluorescence assay
T1 sequence (whole entry): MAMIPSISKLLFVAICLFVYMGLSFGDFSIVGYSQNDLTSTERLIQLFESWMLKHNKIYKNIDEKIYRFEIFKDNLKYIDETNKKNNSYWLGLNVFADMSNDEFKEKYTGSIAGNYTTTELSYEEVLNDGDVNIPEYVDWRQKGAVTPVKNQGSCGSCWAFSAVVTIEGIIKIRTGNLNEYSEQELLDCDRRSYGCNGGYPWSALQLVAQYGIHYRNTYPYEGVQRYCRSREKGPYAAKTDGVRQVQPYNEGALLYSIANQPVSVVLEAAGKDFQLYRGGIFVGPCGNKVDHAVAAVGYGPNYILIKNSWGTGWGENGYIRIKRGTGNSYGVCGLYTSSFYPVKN
Method in brief: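 Enzyme (papain or ficin) preincubated 30 min with inhibitor at 100 μM, then Z-Arg-AMC substrate added at 300 μM; AMC release followed.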

K562 = experiment: Inhibition of deubiquitinase in human K562 cells assessed as accumulation of K48-linked HMW-Ub protein at 50 uM measured after 2 hrs by Western blot analysis; assay type: cell-based
Method in brief: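 K562 cells exposed to compound at 50 μM for 2 h; K48-linked ubiquitin accumulation read by immunoblotting.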

[9] = Inhibition of deubiquitinase in COS1 cells expressing N-terminal HA-tagged ubiquitin assessed as stabilization of HMW-Ub proteins by Western blot analysis; assay type: cell-based, Chlorocebus aethiops
Method in brief: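 HMW-Ub decomposition followed in lysates of Cos-1 cells expressing HA-Ub; EC50 from inhibition of HMW-Ub loss; mean ± s.e.m. of at least 3 independent experiments.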

[10] = target: 26S proteasome (Homo sapiens) (UniProt Q99460+P49721+P20618+P28074+P28062+P28065+P28072+O00487+P25786+P25787+P25788+P25789+P28066+P60900+O14818+Q8TAA3+P40306+A5LHX3+P49720+P28070+Q99436+Q16186+P35998+P62191+P43686+P62333+P17980+P62195+Q13200+O43242+O00232+O00231+Q15008+P51665+Q9UNM6+P55036+P48556+P60896); experiment: Inhibition of 26S proteasome in HEK293T cells expressing GFP-fused Ub G76V mutant assessed as increase in GFP fluorescence; assay type: cell-based
Method in brief: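 HEK 293T cells expressing G76V Ub-GFP, a fusion uncleavable by DUBs that reports ubiquitin-proteasome flux, treated with compound. GFP fluorescence was the read-out, with bortezomib as proteasome-inhibitor reference.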

[11] = target: Ubiquitin carboxyl-terminal hydrolase 9X (Homo sapiens) (UniProt Q93008); experiment: Inhibition of USP9x in human K562 cells assessed as decrease in Bcr-Abl expression at 50 uM measured after 2 hrs by Western blot analysis; assay type: cell-based
Method in brief: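 K562 cells treated with 50 μM compound for 2 h. Lysates were sonicated in SDS, and Bcr-Abl was immunoblotted with anti-Abl antibody.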

[12] = target: Sentrin-specific protease 6 (Homo sapiens) (UniProt Q9GZR1); experiment: Inhibition of recombinant His6-tagged SENP6 catalytic domain (628 to 1112 residues) (unknown origin) at 1 to 25 uM using SUMO2-modified RanGap1 as substrate preincubated for 30 mins followed by substrate addition and measured after 10 mins by Western blot analysis
Sequence of Sentrin-specific protease 6 (Homo sapiens) (Q9GZR1 whole entry, the tested form may be a part): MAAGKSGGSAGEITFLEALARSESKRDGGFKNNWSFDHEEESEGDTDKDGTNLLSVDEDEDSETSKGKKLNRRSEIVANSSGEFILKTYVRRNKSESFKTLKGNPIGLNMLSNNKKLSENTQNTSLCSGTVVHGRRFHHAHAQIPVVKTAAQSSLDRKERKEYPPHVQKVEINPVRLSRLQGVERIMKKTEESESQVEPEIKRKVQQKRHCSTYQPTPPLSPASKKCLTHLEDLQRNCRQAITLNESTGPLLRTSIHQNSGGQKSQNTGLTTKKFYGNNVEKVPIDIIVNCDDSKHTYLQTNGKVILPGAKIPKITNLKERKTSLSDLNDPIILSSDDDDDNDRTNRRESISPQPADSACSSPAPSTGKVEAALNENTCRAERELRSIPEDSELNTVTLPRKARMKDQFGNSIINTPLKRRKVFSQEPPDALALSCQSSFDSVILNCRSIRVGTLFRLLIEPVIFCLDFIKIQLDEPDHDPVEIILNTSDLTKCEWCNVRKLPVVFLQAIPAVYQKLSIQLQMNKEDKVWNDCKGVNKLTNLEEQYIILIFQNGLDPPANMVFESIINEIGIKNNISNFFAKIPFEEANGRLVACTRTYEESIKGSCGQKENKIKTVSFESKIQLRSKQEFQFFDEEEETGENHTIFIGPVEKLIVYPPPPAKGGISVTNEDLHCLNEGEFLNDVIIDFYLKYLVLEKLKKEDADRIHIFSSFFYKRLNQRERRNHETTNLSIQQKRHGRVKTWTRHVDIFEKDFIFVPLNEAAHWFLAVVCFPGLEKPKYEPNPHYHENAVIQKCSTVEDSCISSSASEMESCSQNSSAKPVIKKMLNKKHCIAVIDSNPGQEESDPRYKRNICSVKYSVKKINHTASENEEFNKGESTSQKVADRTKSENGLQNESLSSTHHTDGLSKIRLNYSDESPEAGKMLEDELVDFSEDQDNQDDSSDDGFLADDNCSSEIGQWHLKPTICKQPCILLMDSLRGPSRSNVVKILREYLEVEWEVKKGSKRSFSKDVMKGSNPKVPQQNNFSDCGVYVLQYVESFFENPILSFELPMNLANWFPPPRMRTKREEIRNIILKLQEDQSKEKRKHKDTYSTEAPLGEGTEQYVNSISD
Method in brief: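 His6-SENP6 catalytic domain (aa 628-1112, 200 nM) treated with inhibitor 30 min at room temperature; SUMOylated His6-RanGap1 (aa 418-588, 3 μM) then added for 10 min at 37 °C; quenched in Laemmli buffer, SDS-PAGE, anti-His6 immunoblot.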

Homo sapiens [13] = species: Homo sapiens; experiment: Inhibition of deubiquitinase in HEK293T cells expressing N-terminal HA-tagged ubiquitin assessed as stabilization of HMW-Ub proteins by measuring half life at 250 uM after 2 hrs by Western blot analysis; assay type: cell-based
Homo sapiens [14] = species: Homo sapiens; experiment: Inhibition of deubiquitinase in HEK293T cells expressing N-terminal HA-tagged ubiquitin assessed as stabilization of HMW-Ub proteins by measuring half life at 500 uM after 2 hrs by Western blot analysis; assay type: cell-based
Homo sapiens [15] = species: Homo sapiens; experiment: Inhibition of deubiquitinase in HEK293T cells expressing N-terminal HA-tagged ubiquitin assessed as stabilization of HMW-Ub proteins at 30 uM after 2 hrs by Western blot analysis; assay type: cell-based
Method in brief: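 Lysate of HEK 293T cells expressing HA-ubiquitin, incubated with inhibitor or DMSO vehicle at 37 °C for up to 2 h. Reactions quenched with reducing Laemmli buffer. Remaining high-molecular-weight ubiquitinated proteins assessed by SDS-PAGE and anti-HA immunoblot, relative to DMSO control at time 0. Duplicate runs.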

With `NCc1ccc(OC(=O)Oc2ccccc2Cl)cc1` the EC50 [1] was 60 µM.
With `CC(C)(C)OC(=O)NCc1ccc(OC(=O)Oc2ccccc2)cc1` the EC50 [1] was greater than 150 µM.
For `COc1ccc(OC(=O)Oc2ccc(CN)cc2)cc1`, the EC50 [1] was 260 µM.
With `CC(C)C[C@H](NC(=O)[C@H](Cc1ccccc1)NC(=O)c1cnccn1)B(O)O` the inhibition (Homo sapiens [2]) was “inactive”.
In the case of `Cc1ccc(OC(=O)Oc2cccc(C)c2)cc1`, the EC50 [1] is reported as greater than 150 µM.
`NCc1ccc(NC(=O)Oc2ccccc2)cc1` showed an EC50 [1] greater than 150 µM.
With `Cc1ccc(/C=C2\CNC/C(=C\c3ccc(C)cc3)C2=O)cc1` the inhibition (Homo sapiens [3]) was “Active”.
`CC(C)CNCc1ccc(OC(=O)Oc2ccc3ccccc3c2)cc1` gave an EC50 [1] of 70 µM.
For `NCc1ccc(O)cc1`, the Activity (MCF7) was “inactive”.
`CC(C)COC(=O)Oc1ccc(CN)cc1` showed an EC50 [1] greater than 500 µM.
With `S=C=NCCc1ccccc1` the K [4] was 150 M⁻¹ s⁻¹.
With `Oc1ccc2ccccc2c1` the Activity (MCF7) was “inactive”.
In the case of `O=C1/C(=C/c2ccc([N+](=O)[O-])cc2)CS(=O)(=O)C/C1=C\c1ccc([N+](=O)[O-])cc1`, the inhibition (Homo sapiens [5]) is reported as “Active”.
With `NCc1ccc(OC(=O)Cc2ccccc2)cc1` the EC50 [1] was greater than 150 µM.
`CCC[C@H](NC(=O)/C(C#N)=C/c1cccc(Br)n1)c1ccccc1` gave a K [6] of 50 M⁻¹ s⁻¹ and a K [7] of 66 M⁻¹ s⁻¹.
Compound `NCc1ccc(OC(=O)Oc2ccc(Cl)cc2)cc1` has an EC50 [1] of 30 µM, a K [6] of 18 M⁻¹ s⁻¹ and a K [7] of 13 M⁻¹ s⁻¹. The inhibition (Ficin (Ficus carica)) was “inactive”, the EC50 [8] was less than 50 µM and the inhibition (Papain (Carica papaya)) was “inactive”. For the same compound, the inhibition (K562) was “Active”, the EC50 [9] was 50 µM and the inhibition [10] was “inactive”. For the same compound, the inhibition [11] was “Active”, the inhibition [12] was “inactive” and the T1/2 (Homo sapiens [13]) was greater than 6 h.
`CC(C)(C)OC(=O)NCc1ccc(OC(=O)Oc2ccc3ccccc3c2)cc1` gave an EC50 [1] greater than 150 µM.
With `NCc1ccc(OC(=O)Oc2ccccc2)cc1` the EC50 [1] was 210 µM, the T1/2 (Homo sapiens [14]) was greater than 0.5 h and the EC50 [9] was 250 µM.
`COc1ccc(OC(=O)Oc2cccc(OC)c2)cc1` showed an EC50 [1] greater than 150 µM.
Compound `O=C(Oc1ccccc1)Oc1ccc(CNCc2ccc(Cl)cc2)cc1` has an EC50 [1] of 300 µM.
`C=CC(=O)N1C/C(=C\c2ccc([N+](=O)[O-])cc2)C(=O)/C(=C/c2ccc([N+](=O)[O-])cc2)C1` showed a K [6] of 140 M⁻¹ s⁻¹.
Compound `N#CSc1cc(SC#N)c(N)nc1N` has a K [6] of 90 M⁻¹ s⁻¹.
For `Cc1cc(C(=O)CN2CCCC2)c(C)n1-c1ccc(F)cc1`, the inhibition (Homo sapiens [15]) was “Active”.
With `CC(C)(C)CNCc1ccc(OC(=O)Oc2ccc3ccccc3c2)cc1` the EC50 [1] was 30 µM, the K [6] was “inactive” and the K [7] was 21 M⁻¹ s⁻¹.
For `NCc1ccc(CC(=O)Oc2ccccc2)cc1`, the EC50 [1] was greater than 150 µM.
`CC(C)(C)OC(=O)NCc1ccc(OC(=O)Oc2ccc(Cl)cc2)cc1` showed an EC50 [1] greater than 150 µM.
`NCc1ccc(OC(=O)Oc2ccc(F)cc2)cc1` gave an EC50 [1] of 300 µM.
In the case of `NCc1ccc(OC(=O)Nc2ccccc2)cc1`, the EC50 [1] is reported as greater than 150 µM.
With `NCc1ccc(OC(=O)Oc2cccc3ccccc23)cc1` the EC50 [1] was 40 µM, the K [6] was 17 M⁻¹ s⁻¹ and the K [7] was “inactive”. For the same compound, the inhibition (Ficin (Ficus carica)) was “inactive”, the EC50 [8] was less than 50 µM and the inhibition (Papain (Carica papaya)) was “inactive”. The inhibition (K562) was “Active”, the inhibition [10] was “inactive” and the inhibition [11] was “Active”.
With `NCc1ccc(OC(=O)Oc2ccc(Br)cc2)cc1` the EC50 [1] was 30 µM, the K [6] was 6 M⁻¹ s⁻¹ and the K [7] was 8 M⁻¹ s⁻¹. The inhibition (Ficin (Ficus carica)) was “inactive”, the EC50 [8] was less than 50 µM and the inhibition (Papain (Carica papaya)) was “inactive”. The inhibition (K562) was “Active”, the EC50 [9] was 40 µM and the inhibition [10] was “inactive”. For the same compound, the inhibition [11] was “Active” and the inhibition [12] was “inactive”.
`O=C(Oc1ccccc1)Oc1ccccc1` gave an EC50 [1] greater than 150 µM.
For `Cc1ccc(OC(=O)Oc2ccc(CN)cc2)cc1`, the EC50 [1] was 250 µM.
